# Screening data: PubChem BioAssay, several laboratories
# Shown are actives, neighbours in structure and some others; about 4.1% of the full set was active somewhere.
# SMARCA2 activ: SMARCA2 (BRM) function activators, primary screen, cell-based, luminescence, high throughput; MG213 cells, MMTV-luciferase reporter, dexamethasone, overnight; activation, % at 9.1 µM; hit rate 1% among 370,000; in the data active = activation above about 7.8%;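 also: 0% = vehicle wells and 100% = reference activator wells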
# MC4R ag barr: MC4R agonists recruiting beta-arrestin, primary screen, cell-based, luminescence, agonist arm of biased-ligand search | Melanocortin receptor 4 (Homo sapiens), P32245 | U2OS MC4R beta-arrestin complementation; percent of melanotan II response, DMSO zero | activation, % at 8.9 µM | hit rate 0.98% among 360,000;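 active = activation above a per-plate cutoff, the mean activation of sample wells on that plate plus 3 SD, cut at about 8% in these data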
# Target sequence (P32245 whole entry, looked up): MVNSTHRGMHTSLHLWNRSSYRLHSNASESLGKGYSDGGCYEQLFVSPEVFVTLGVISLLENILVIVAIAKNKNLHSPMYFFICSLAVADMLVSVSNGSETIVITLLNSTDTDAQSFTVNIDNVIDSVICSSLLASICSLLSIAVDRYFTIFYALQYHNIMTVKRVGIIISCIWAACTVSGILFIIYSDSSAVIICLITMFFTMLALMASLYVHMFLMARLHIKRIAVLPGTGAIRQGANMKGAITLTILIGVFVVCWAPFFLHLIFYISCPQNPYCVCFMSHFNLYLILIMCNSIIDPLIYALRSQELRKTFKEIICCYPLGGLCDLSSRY
# MC4R antagonist: MC4R antagonists of cAMP signaling, primary screen, cell-based, TR-FRET, antagonist arm of biased-ligand search | Melanocortin receptor 4 (Homo sapiens), P32245 | MC4R-expressing cells, MTII-stimulated cAMP, LANCE TR-FRET | inhibition, % at 6.5 µM | hit rate 0.48% among 360,000 | AID 540295, 2011;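 active = inhibition above its plate's cutoff, the mean of tested wells on that plate plus 3 SD, cut at about 29% in these data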;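 also: 0% = Melanotan II alone and 100% = Melanotan II plus saturating MCL0020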
#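 Material: U2OS-MC4R stable cell line | Reagent: Melanotan II challenge after compound preincubation | Doses: One concentration, 6.5 µM nominal | Incubation: 30-min compound preincubation, 1-h Melanotan II challenge, 1-h detection, room temperature | Signal: TR-FRET cAMP assay | Replicates: One well per compound, no replicates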
# MPTP inh: mitochondrial permeability transition pore inhibitors, primary screen, biochemical, isolated mouse mitochondria, absorbance. hit rate 1.4% among 360,000. Ca2+ swelling absorbance, 30 min. inhibition, % at 10 µM;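 active = inhibition of 50% or more, scaled per plate between neutral and stimulator controls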;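 also: 0% = DMSO wells given calcium and 100% = 1 mM EGTA wells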
# ATG4B inhibitor: ATG4B protease inhibitors, primary screen, biochemical, fluorescence, uHTS. AID 504462, 2011. inhibition, % at 8.33 µM. ATG4B cleavage of LC3-PLA2, NBD-HPC fluorescence, 1 h. Cysteine protease ATG4B (Homo sapiens), Q9Y4P1. hit rate 0.51% among 340,000; in the data active = inhibition above about 40%
# * = called active by the depositor; nt = no result shown.
SMILES,SMARCA2 activ,MC4R ag barr,MC4R antagonist,MPTP inh,ATG4B inhibitor
C[C@H](NC(=O)C[C@@H]1C[C@@H]2c3cc(NC(=O)C4CCC4)ccc3O[C@@H]2[C@@H](CO)O1)c1ccccc1,-4,nt,nt,nt,nt
CCOc1ccc(-c2nnn(CC(=O)NCc3ccc4c(c3)OCO4)n2)cc1,1,9.3*,-2,4,-5
COc1ccc2ccccc2c1C=NNC(=O)c1cc(-c2ccc(C)c(C)c2)n[nH]1,-5,nt,nt,nt,nt
Cn1cc([N+](=O)[O-])c(C(=O)Nc2ccc3nc(-c4ccccc4)[nH]c3c2)n1,6,-2,0,0,-12
CCOC(=O)C(=O)Nc1nnc(CCc2ccccc2)s1,7.8*,-1,10,7,-9
COCCNC(=S)NC(=O)CC12CC3CC(CC(C3)C1)C2,-2,8.3*,-10,11,2
OC[C@@H]1CN(Cc2cccs2)C[C@H](n2cnc3c(N4CCN(c5ccccc5)CC4)ncnc32)O1,-4,0,11,0,nt
Cc1[nH]n(-c2ccc([N+](=O)[O-])cc2)c(=O)c1C=NCCc1c[nH]c2ccccc12,-1,8.4*,5,1,-2
O=C(Nc1ccncc1)c1ccc(Br)cc1,-2,0,2,0,0
CC12CCC(C(=O)N(c3ccc(Cl)cc3)C1=O)C2(C)C (stereo not given),-5,0,8,0,15
Cc1ccc(NC(=O)CSc2nc3c([nH]c4ccccc43)c(=O)n2C)cc1,1,16*,-9,1,3
O=C(O)CC(C(=O)O)N1C(=O)/C(=C/c2ccc(-c3nc4ccccc4s3)o2)SC1=S (stereo not given),0,1,1,-14,68*
C=CC[C@H](CC(=O)N[C@H](CO)Cc1ccccc1)C(=O)N[C@H](COC(=O)[C@@H](CC=C)CC(=O)OC(C)(C)C)Cc1c[nH]c2ccccc12,-1,8.3*,11,1,-10
O=S1(=O)CC(N2CCCC2)CN1 (stereo not given),-3,nt,nt,nt,nt
COC(=O)[C@@H]1Cc2c([nH]c3ccccc23)C(C)(C)N1C(=O)CCl,-4,13*,5,-1,-1
O=Nc1c(O)n(Cc2c(Cl)cccc2Cl)c2ccccc12,-2,8.4*,0,11,-11
Cc1cccc(NC(=O)C2CCCN2S(=O)(=O)c2cccnc2)c1C (stereo not given),0,nt,nt,nt,nt
Cc1ccc(S(=O)(=O)/N=S(/C)c2ccccc2)cc1 (stereo not given),-2,0,4,-5,-6
Cc1ccccc1C(c1ncccc1C)N(C)C(=O)C1CCN(CCOc2ccc(Cl)cc2Cl)CC1 (stereo not given),-5,9.2*,-11,4,nt
CN(C)CCCN(C(=O)CCc1ccccc1)c1nc2ccc(Br)cc2s1,-5,9.5*,1,2,-6
CCOC(=O)c1cccc(NC(=O)CN(C)S(=O)(=O)c2cc(OC)ccc2OC)c1,-2,nt,nt,nt,nt
CC(SCc1ccccc1)C(=O)Nc1ccc(F)cc1 (stereo not given),2,-1,1,1,-39
O=S1(=O)c2ccc(Br)cc2OC[C@H](Cc2ccccc2)N1Cc1cn(Cc2ccc(Cl)cc2)nn1,-2,nt,nt,nt,nt
CCOC(=O)Cn1cc(CN2CCS(=O)(=O)N(Cc3ccc(C)cc3)C(C(=O)OC)C2)nn1 (stereo not given),-2,nt,nt,nt,nt
O=C(COC(=O)c1ccc(O)cc1)Nc1ccc(N2CCCCC2)cc1,-3,0,4,1,-9
SMILES,SMARCA2 activ,MC4R ag barr,MC4R antagonist,MPTP inh,ATG4B inhibitor
CCOC(=O)c1c(C)oc2c(F)c(F)c(F)c(F)c2c1=O,1,0,33*,0,-3
Cc1cc2c(cc1C)NC(=O)CC(C(F)(F)C(F)(F)C(F)(F)F)=N2,0,8.7*,8,1,-6
COc1ccc(N=C2SC(CC(=O)Nc3ccccc3)C(=O)N2Cc2ccco2)cc1 (stereo not given),-4,8.3*,-5,-28,1
COC(=O)N1C[C@H](OC)[C@H]2C[C@@H]1c1ccccc1O2,0,nt,nt,nt,nt
CCCCNC(=O)C[C@H]1C[C@@]2(C(=O)OC)C(=C[C@H](C3CCCC3)O[C@@H]2C)N(CCc2ccc(OC)c(OC)c2)C1=O,-5,nt,nt,nt,nt
Cc1nn(C(=O)CNS(=O)(=O)c2ccccc2)c(C)c1Sc1ccc(Cl)cc1,-1,8.9*,9,4,0
COc1ccc(N2CCN(CCNS(=O)(=O)c3c(C(C)C)cc(C(C)C)cc3C(C)C)CC2)cc1,-6,nt,nt,nt,nt
COc1ccc(NC(=O)NCc2ccc3c(c2)OCO3)cc1,1,3,19,2,-6
CN[C@H]1C[C@H]2c3[nH]c4c(-c5ccc6c(c5)OCO6)cccc4c3CCN2C(=O)[C@H]1[C@H](C)O,4,nt,nt,nt,nt
COc1cccc(-c2noc(-c3ccc(Cl)nc3)n2)c1,7,8.7*,-10,0,8
Cc1cccc(-c2cc(C(=O)Nc3ccncc3)c3ccccc3n2)c1,-1,12*,5,2,-7
CC(/C=N/NC(=O)Cc1cccs1)=C\c1ccco1,-2,0,0,0,-4
CN1CCc2c(sc(NC(=O)c3ccco3)c2C(N)=O)C1,8.0*,-1,-5,0,1
c1ccc(-c2cn3c(n2)SCC3)cc1,7.8*,-1,4,-6,-7
Clc1ccc([C@H]2OC[C@@]3(CNCCc4c[nH]c5ccccc45)CS[C@H](c4ccc(Cl)cc4)N23)cc1,0,nt,nt,nt,nt
Cc1ccc(NC(=O)Cn2c(O)c(N=NC(=O)c3ccncc3)c3ccccc32)cc1,nt,-2,-3,1,-6
COc1ccc(C(=O)NC(=S)Nc2ccccc2F)cc1,0,3,6,0,-1
COC(=O)[C@]12C[C@H](CC(=O)N3CCCCC3)C(=O)N(Cc3ccccc3)C1=C[C@H](C(C)(C)C)O[C@@H]2C,-5,nt,nt,nt,nt
CC(C)[C@@H]1CC[C@@H](C)C[C@H]1OC[B-](F)(F)F,1,nt,nt,nt,nt
Cc1ccc(C(=O)NC(=S)NCC(=O)c2ccccc2)cc1,0,11*,-6,0,-10
Cc1cc(C)c(S(=O)(=O)/N=C2/C=C(Sc3ncn[nH]3)C(=O)c3ccccc32)cc1C,-11,-4,62*,15,-18
C=CCN=C1NC(c2ccccc2C(F)(F)F)C(C(=O)OC)=C(C)N1Cc1ccc(C(F)(F)F)cc1 (stereo not given),0,nt,nt,nt,nt
CC(C)=CCc1cc(-c2oc3cc(O)cc(O)c3c(=O)c2O)ccc1O,2,4,-5,4,11
